Measured values as given in ChEMBL document CHEMBL2375279, “Synthesis and biological evaluation of helioxanthin analogues” (Bioorg Med Chem, 2013).
Active and inactive are the calls of the source. The calls are words filed in the database; no cut-off is given here.

Tests used:
[1] = Cytotoxicity against human HepA2 cells after 2 days by MTT assay; format: cell-based
Method in brief: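 HepA2 cells were seeded in DMEM with 10% FCS, attached for 24 h, washed with PBS pH 7.0, and then exposed to various compound concentrations in serum-free DMEM for 48 h. Viable cell number in each well was then determined by MTT assay.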

Hepatitis B virus [2] = assay: Antiviral activity against Hepatitis B virus infected in human HepA2 cells assessed as inhibition of viral surface antigen production after 2 days by enzyme immunoassay; format: functional, organism-based; settings: for EC50: HepA2, 48 h
Method in brief: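 HepA2 cells (HepG2 transfected with two tandem HBV genome repeats, secreting HBsAg) were seeded at 3 × 10^4 per well (96-well) or 1 × 10^5 per well (24-well) in DMEM with 10% FCS for 24 h. They were washed twice with PBS pH 7.0 and treated with graded concentrations in serum-free DMEM for 48 h. Medium HBsAg was measured by enzyme immunoassay. EC50 is the concentration giving 50% of untreated HBsAg. Mean ± S.D., n = 3.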

Hepatitis B virus [3] = assay: Antiviral activity against Hepatitis B virus infected in human HepA2 cells assessed as inhibition of viral core promoter activity at 3 uM after 24 hrs by luciferase reporter gene assay; settings: HepA2, 24 h
Hepatitis B virus [4] = assay: Antiviral activity against Hepatitis B virus infected in human 1.3ES2 cells assessed as reduction of large HBsAg mRNA level after 48 hrs by Northern blot analysis; format: functional, organism-based
Method in brief: (§1)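 1.3ES2 cells were grown to confluence in DMEM with 10% FCS, then switched to serum-free DMEM containing compound (0, 1.0 or 5.0 µM) for 48 h. Total RNA was extracted by phenol/guanidinium isothiocyanate, denatured in 2.2 M formaldehyde and run on a 1.2% agarose formaldehyde gel. It was blotted to nylon and probed with a 32P full-length HBV probe. The 3.5 kb and 2.4/2.1 kb bands were normalized to GAPDH.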

Hepatitis B virus [5] = assay: Antiviral activity against Hepatitis B virus infected in human HepA2 cells assessed as inhibition of viral core promoter activity at 0.03 uM after 24 hrs by luciferase reporter gene assay; settings: HepA2, 24 h
Hepatitis B virus [6] = assay: Antiviral activity against Hepatitis B virus infected in human 1.3ES2 cells assessed as reduction of middle/major HBsAg mRNA level after 48 hrs by Northern blot analysis; format: functional, organism-based; method in brief: as §1
Hepatitis B virus [7] = assay: Antiviral activity against Hepatitis B virus infected in human HepA2 cells assessed as inhibition of viral core promoter activity after 24 hrs by luciferase reporter gene assay
Hepatitis B virus [8] = assay: Antiviral activity against Hepatitis B virus infected in human 1.3ES2 cells assessed as reduction of HBeAg mRNA and pregenomic RNA level after 48 hrs by Northern blot analysis; format: functional, organism-based; method in brief: as §1
Hepatitis B virus [9] = assay: Antiviral activity against Hepatitis B virus infected in human 1.3ES2 cells assessed as inhibition of viral DNA replication after 72 hrs by RT-PCR analysis; format: functional, organism-based
Method in brief: (§2)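 1.3ES2 cells (HepG2 clone stably carrying a 1.3-fold HBV ayw genome) were seeded in 100 mm dishes, then exposed to compound (0, 1.0 or 5.0 µM) in serum-free DMEM for 72 h. Virion-associated HBV DNA in the medium was quantified by real-time PCR against a plasmid standard curve (10^3–10^7 copies), with 45 cycles of 95 °C 12 s and 54 °C 20 s. Mean ± S.D., n = 3.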

Hepatitis B virus [10] = assay: Antiviral activity against Hepatitis B virus infected in human 1.3ES2 cells assessed as reduction of viral RNA level at 5 uM after 48 hrs by Northern blot analysis; format: functional, organism-based; method in brief: as §1
Hepatitis B virus [11] = assay: Antiviral activity against Hepatitis B virus infected in human 1.3ES2 cells assessed as inhibition of viral DNA replication at 5 uM after 72 hrs by RT-PCR analysis; format: functional, organism-based; method in brief: as §2

| SMILES | EC50 (Hepatitis B virus [2]) [µM] | CC50 at 48 h [1] [µM] | further results |
| --- | --- | --- | --- |
| COc1ccc(-c2c(COC(C)=O)c(COC(C)=O)cc3ccc4c(c23)OCO4)cc1OC(C)=O | 0.65 | > 12.5 |  |
| COc1cc(-c2c(COC(C)=O)c(COC(C)=O)cc3ccc4c(c23)OCO4)ccc1O | > 12.5 | > 12.5 |  |
| COc1ccc(-c2c(COC(C)=O)c(COC(C)=O)cc3ccc4c(c23)OCO4)cc1OC | 3.03 | > 12.5 |  |
| CC(=O)OCc1cc2ccc3c(c2c(-c2ccc(O)c(O)c2)c1COC(C)=O)OCO3 | > 12.5 | > 12.5 |  |
| CCCCCC(=O)OCc1cc2ccc3c(c2c(-c2ccc(OC)c(OC(=O)CCCCC)c2)c1COC(=O)CCCCC)OCO3 | > 12.5 | > 12.5 |  |
| O=C1OCc2c1cc1ccc3c(c1c2-c1ccc2c(c1)OCO2)OCO3 [HELIOXANTHIN] |  |  | inhibition at 3 µM (Hepatitis B virus [3]): 30% |
| CC(=O)OCc1cc2ccc3c(c2c(-c2ccc(O)c(OC(C)=O)c2)c1COC(C)=O)OCO3 | > 12.5 | > 12.5 |  |
| CCCCCC(=O)OCc1cc2ccc3c(c2c(-c2ccc(O)c(OC)c2)c1COC(=O)CCCCC)OCO3 | > 12.5 | > 12.5 |  |
| COc1ccc(-c2c(CO)c(CO)cc3ccc4c(c23)OCO4)cc1OC | > 12.5 | > 12.5 |  |
| COc1cc(-c2c(COC(C)=O)c(COC(C)=O)cc3ccc4c(c23)OCO4)ccc1OC(C)=O | 2.77 | > 12.5 |  |
| CCCCCC(=O)OCc1cc2ccc3c(c2c(-c2ccc(OC)c(O)c2)c1COC(=O)CCCCC)OCO3 | 3.33 | > 12.5 |  |
| COc1cc(-c2c3c(cc4ccc5c(c24)OCO5)C(=O)OC3)ccc1O |  | > 12.5 |  |
| COc1ccc(-c2c(CO)c(CO)cc3ccc4c(c23)OCO4)cc1O | 0.67 | > 12.5 |  |
| CCCCCC(=O)OCc1cc2ccc3c(c2c(-c2ccc(OC)c(OC)c2)c1CO)OCO3 | > 12.5 | > 12.5 |  |
| CC(=O)OCc1cc2ccc3c(c2c(-c2ccc4c(c2)OCO4)c1CO)OCO3 |  | > 12.5 |  |
| CCCCCC(=O)OCc1cc2ccc3c(c2c(-c2ccc(OC)c(O)c2)c1CO)OCO3 | 1.97 | > 12.5 |  |
| CCCCCC(=O)OCc1cc2ccc3c(c2c(-c2ccc(O)c(O)c2)c1COC(=O)CCCCC)OCO3 | > 12.5 | > 12.5 |  |
| COc1ccc(-c2c(CO)c(COC(C)=O)cc3ccc4c(c23)OCO4)cc1OC | 3.7 | > 12.5 |  |
| CC(=O)OCc1cc2ccc3c(c2c(-c2ccc(OC(C)=O)c(OC(C)=O)c2)c1COC(C)=O)OCO3 | > 12.5 | > 12.5 |  |
| COc1cc(-c2c(CO)c(CO)cc3ccc4c(c23)OCO4)ccc1O | 2.73 | > 12.5 |  |

Second part, led by results:

| EC50 (Hepatitis B virus [2]) [µM] | SMILES | CC50 at 48 h [1] [µM] | further results |
| --- | --- | --- | --- |
| 3.94 | COc1cc(-c2c3c(cc4ccc5c(c24)OCO5)COC3=O)ccc1O | > 12.5 |  |
| > 12.5 | COc1cc(-c2c(CO)c(COC(C)=O)cc3ccc4c(c23)OCO4)ccc1O | > 12.5 |  |
| 1.9 | CCCCCC(=O)OCc1cc2ccc3c(c2c(-c2ccc4c(c2)OCO4)c1COC(=O)CCCCC)OCO3 | > 12.5 |  |
| > 6 | O=C1c2cc3ccc4c(c3c(-c3ccc5c(c3)OCO5)c2CN1CCO)OCO4 | > 12.5 |  |
| 0.86 | COC(=O)CN1Cc2c(cc3ccc4c(c3c2-c2ccc3c(c2)OCO3)OCO4)C1=O | > 12.5 |  |
| > 12.5 | N#CCCCCCCCCOc1ccc(-c2c3c(cc4ccc5c(c24)OCO5)C(=O)OC3)cc1O | > 12.5 |  |
| > 6 | COc1ccc(-c2c3c(cc4ccc5c(c24)OCO5)C(=O)OC3)cc1OC |  |  |
| 3.4 | O=C1OCc2cc3ccc4c(c3c(-c3ccc(O)c(O)c3)c21)OCO4 | > 12.5 |  |
| 0.06 | COc1ccc(-c2c3c(cc4ccc5c(c24)OCO5)C(=O)OC3)cc1OC(C)=O | > 12.5 | Activity (Hepatitis B virus [4]): Dose-dependent effect; inhibition at 0.03 µM (Hepatitis B virus [5]): 40%; Activity (Hepatitis B virus [6]): Dose-dependent effect; inhibition (Hepatitis B virus [7]): Dose-dependent effect; Activity (Hepatitis B virus [8]): Dose-dependent effect; inhibition (Hepatitis B virus [9]): Dose-dependent effect; inhibition (Hepatitis B virus [2]): Dose-dependent effect |
| 0.49 | COc1ccc(-c2c(CO)c(COC(C)=O)cc3ccc4c(c23)OCO4)cc1O | > 12.5 |  |
| > 6 | N#Cc1cc2ccc3c(c2c(-c2ccc4c(c2)OCO4)c1C#N)OCO3 | > 12.5 |  |
| > 6 | COc1cc(-c2c3c(cc4ccc5c(c24)OCO5)C(=O)OC3)ccc1OC(C)=O | > 12.5 | Activity (Hepatitis B virus [10]): inactive; inhibition (Hepatitis B virus [11]): inactive |
| > 6 | N#CCCN1Cc2c(cc3ccc4c(c3c2-c2ccc3c(c2)OCO3)OCO4)C1=O | > 12.5 |  |
| > 6 | O=C(O)CN1Cc2c(cc3ccc4c(c3c2-c2ccc3c(c2)OCO3)OCO4)C1=O | > 12.5 |  |
| 1.9 | CCCCCC(=O)OCc1cc2ccc3c(c2c(-c2ccc4c(c2)OCO4)c1CO)OCO3 | > 12.5 |  |
| 0.38 | O=C1OCc2c1cc1ccc3c(c1c2-c1ccc2c(c1)OC(F)(F)O2)OCO3 | > 12.5 |  |
| 1.74 | COc1ccc(-c2c3c(cc4ccc5c(c24)OCO5)COC3=O)cc1O | > 12.5 |  |
| > 12.5 | OCc1cc2ccc3c(c2c(-c2ccc(O)c(O)c2)c1CO)OCO3 | > 12.5 |  |
| > 6 | CCCCCCCCOC(=O)CN1Cc2c(cc3ccc4c(c3c2-c2ccc3c(c2)OCO3)OCO4)C1=O | > 12.5 |  |
| > 12.5 | CCCCCOC(=O)CN1Cc2c(cc3ccc4c(c3c2-c2ccc3c(c2)OCO3)OCO4)C1=O | 3.05 |  |
| > 12.5 | CC(=O)Oc1cc(-c2c3c(cc4ccc5c(c24)OCO5)C(=O)OC3)ccc1OCCCCCCCCC#N | > 12.5 |  |
